# Experimental data published in ChEMBL document CHEMBL4342503, “Diazabicyclooctane Functionalization for Inhibition of β-Lactamases from Enterobacteria” (2020).
# Activity calls are given as the source filed them. The rule behind the calls is not given here.
# Legend:
# Escherichia coli [1] = assay: Antibacterial activity against Escherichia coli Top10 without harboring KPC-2 assessed as aztreonam MIC by CLSI protocol based method (reference value: 0.5 ug/ml); type: functional
# Escherichia coli [2] = assay: Antibacterial activity against Escherichia coli Top10 harboring OXA-48 assessed as ertapenem MIC by CLSI protocol based method (reference value: 8 ug/ml); type: functional
# Escherichia coli [3] = assay: Antibacterial activity against Escherichia coli Top10 without harboring CTX-M-15 assessed as amoxicillin MIC by CLSI protocol based method (reference value: 8 ug/ml); type: functional
# Enterobacter cloacae [4] = assay: Inhibition of Enterobacter cloacae AmpC expressed in Escherichia coli BL21 DE3 assessed as K2/Ki ratio using nitrocefin as substrate by spectrophotometry
# Method in brief: (§1)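 His-tagged enzymes expressed in E. coli BL21(DE3) (IPTG 0.5 mM, 16°C, 18 h), purified by Ni-NTA and size exclusion in 25 mM Tris-HCl pH 7.5, 300 mM NaCl. Carbamoylation k2/Ki from progress curves, reporter nitrocefin 100 μM, 20°C, 100 mM MES pH 6.4; inhibitor up to 100 μM; ≥6 curves, ≥2 independent experiments.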
# Escherichia coli [5] = assay: Antibacterial activity against Escherichia coli Top10 harboring TEM1 assessed as cefamandole MIC by CLSI protocol based method (reference value: 2048 ug/ml); type: functional
# Escherichia coli [6] = assay: Antibacterial activity against Escherichia coli Top10 without harboring OXA-48 assessed as ertapenem MIC by CLSI protocol based method (reference value: < 0.03 ug/ml); type: functional
# Escherichia coli [7] = assay: Antibacterial activity against Escherichia coli Top10 assessed as cefamandole MIC by CLSI protocol based method (reference value: 2 ug/ml); type: functional
# Method in brief: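 Broth microdilution in cation-adjusted Mueller-Hinton broth following CLSI. Strain carries a β-lactamase gene cloned in pTRC-99k (kanamycin marker); preculture in BHI with IPTG (500 μM) and kanamycin (50 μg/ml); IPTG (500 μM) also in plates to induce enzyme. β-Lactam MIC read with or without inhibitor at fixed 15 μM (4 μg/ml for avibactam; clavulanate 4 μg/ml). Median of five biological repeats from two independent experiments.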
# Escherichia coli [8] = assay: Antibacterial activity against Escherichia coli Top10 harboring KPC-2 assessed as aztreonam MIC by CLSI protocol based method (reference value: 2048 ug/ml); type: functional
# Escherichia coli [9] = assay: Antibacterial activity against Escherichia coli Top10 without harboring AmpC assessed as cefotaxime MIC by CLSI protocol based method (reference value: 0.125 ug/ml); type: functional
# Escherichia coli [10] = assay: Antibacterial activity against Escherichia coli Top10 harboring CTX-M-15 assessed as amoxicillin MIC by CLSI protocol based method (reference value: 2048 ug/ml); type: functional
# [11] = Inhibition of KPC-2 (unknown origin) expressed in Escherichia coli BL21 DE3 assessed as K2/Ki ratio using nitrocefin as substrate by spectrophotometry; method in brief: as §1
# Enterobacter cloacae [12] = assay: Inhibition of Enterobacter cloacae CTX-M-15 expressed in Escherichia coli BL21 DE3 assessed as K2/Ki ratio using nitrocefin as substrate by spectrophotometry; method in brief: as §1
# [13] = Inhibition of OXA-48 expressed in Escherichia coli BL21 DE3 assessed as K2/Ki ratio using CENTA as substrate by spectrophotometry
# Method in brief: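 OXA-48 expressed in E. coli BL21(DE3) (IPTG 0.5 mM, 16°C, 18 h), purified by Ni-NTA and size exclusion. Carbamoylation k2/Ki by spectrophotometric progress curves with CENTA 100 μM as reporter, 20°C, 100 mM MES pH 6.4; inhibitor up to 100 μM; ≥6 curves from ≥2 independent experiments.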
# Escherichia coli [14] = assay: Antibacterial activity against Escherichia coli Top10 harboring AmpC assessed as cefotaxime MIC by CLSI protocol based method (reference value: 256 ug/ml); type: functional
# [15] = Inhibition of TEM1 (unknown origin) expressed in Escherichia coli BL21 DE3 assessed as K2/Ki ratio using nitrocefin as substrate by spectrophotometry; method in brief: as §1
Structure (SMILES),MIC (Escherichia coli [1]) [µg/mL],MIC (Escherichia coli [2]) [µg/mL],MIC (Escherichia coli [3]) [µg/mL],Ratio (Enterobacter cloacae [4]) [M⁻¹ s⁻¹],MIC (Escherichia coli [5]) [µg/mL],MIC (Escherichia coli [6]) [µg/mL],MIC (Escherichia coli [7]) [µg/mL],MIC (Escherichia coli [8]) [µg/mL],MIC (Escherichia coli [9]) [µg/mL],MIC (Escherichia coli [10]) [µg/mL],Ratio [11] [M⁻¹ s⁻¹],Ratio (Enterobacter cloacae [12]) [M⁻¹ s⁻¹],Ratio [13],MIC (Escherichia coli [14]) [µg/mL],Ratio [15] [M⁻¹ s⁻¹]
O=C1N2C[C@@H](CC[C@H]2Cn2cc(-c3cccnc3)nn2)N1OS(=O)(=O)[O-].[Na+],0.25,8,2,85,8,< 0.03,2,32,0.125,32,550,1700,inactive,128,1400
CN(C)Cc1cn(C[C@@H]2CC[C@@H]3CN2C(=O)N3OS(=O)(=O)[O-])nn1.[Na+],0.5,8,4,20,32,< 0.03,2,64,0.125,256,120,29,inactive,64,780
CC(C)(C)OC(=O)N1CCC(c2cn(C[C@@H]3CC[C@@H]4CN3C(=O)N4OS(=O)(=O)[O-])nn2)CC1.[Na+],0.25,16,8,29,256,< 0.03,2,2050,0.125,4100,830,230,210 M⁻¹ s⁻¹,128,1700
C[Si](C)(C)c1cn(C[C@@H]2CC[C@@H]3CN2C(=O)N3OS(=O)(=O)[O-])nn1.[Na+],0.5,16,8,24,64,< 0.03,2,512,0.125,1020,97,400,inactive,64,370
O=C(O)C(F)(F)F.O=C1N2C[C@@H](CC[C@H]2Cn2cc(C3CCNCC3)nn2)N1OS(=O)(=O)O,0.25,8,4,26,4,< 0.03,2,32,0.125,64,340,350,inactive,128,3600
NCc1cn(C[C@@H]2CC[C@@H]3CN2C(=O)N3OS(=O)(=O)O)nn1.O=C(O)C(F)(F)F,0.25,8,4,16,4,< 0.03,4,32,0.125,128,120,88,inactive,128,3100
O=C([O-])[C@H]1/C(=C/CO)O[C@@H]2CC(=O)N21.[Na+] [CLAVULANIC ACID (SODIUM)],0.5,8,8,–,2,< 0.03,2,512,0.0625,2,–,–,–,128,–
O=C(O)CCc1cn(C[C@@H]2CC[C@@H]3CN2C(=O)N3OS(=O)(=O)[O-])nn1.[Na+],0.25,8,2,99,32,< 0.03,2,256,0.25,–,70,110,inactive,64,720
